# According to PubChem BioAssay:
# A number with no mark means an inactive call. Records with an inconclusive call do not appear. The source made the active and inactive calls.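 How the source made its calls, unless noted: active means growth inhibition above 25% in both replicates, a cutoff set 3 SD above the mean; inconclusive means above 25% in only one replicate; inactive means the rest.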
# Legend:
# [1] = S. cerevisiae growth inhibition in permissive medium (OD615), pilot counter-assay for S. cerevisiae lifespan shortening project, permissive growth control (AID 705); conditions: OD615, 24 h, at 10 µM, active compounds read high
# Procedure, shortened: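 assay system = Saccharomyces cerevisiae strain carrying genetically modified DeaD replicative-lifespan system | technique = absorbance (optical density) at 615 nm | buffer or medium = permissive raffinose/galactose medium | timing = cells pre-grown 4 h, then 24 h compound exposure, 30 °C humidified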
# [2] = S. cerevisiae growth inhibition in restrictive medium, OD615, pilot screen, restrictive growth control, yeast lifespan reduction project (AID 706;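 active means growth inhibition above a set limit, 3 SD over mean compound inhibition, in both replicates, cut at about 43% in these data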;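 further: modified DeaD lifespan yeast strain shifted to restrictive glucose medium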); conditions: OD615, 48 h, at 10 µM, active compounds read high
# Procedure, shortened: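 System: modified S. cerevisiae. Buffer or medium: CSMM-D glucose medium. Incubation: 4 h pre-growth plus 48 h compound exposure, 30 °C. Detection: absorbance (optical density) measured at 615 nm.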
# [3] = doxorubicin toxicity protection in MRP-1 cells – H69AR cells, CellTiter-Glo, duplicate, MRP-1 activator project, pilot screen (AID 807;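 active means viability increase at or above a cutoff of the median across tested compounds plus 3 SD, cut at about 8.5% in these data, passing the limit was not always enough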;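 further: compound pretreatment 18-22 h then 72 h combined with doxorubicin; 0% = doxorubicin alone and 100% = vehicle without doxorubicin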); conditions: H69AR viability with doxorubicin, CellTiter-Glo luminescence; at 10 µM; active compounds read high
# [4] = viability of HCT116 without oncogenic beta-catenin – human colon tumor cells, pilot screen (AID 823;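 active means cell viability at or below a set limit in both duplicate runs, the limit being the all-compound median minus 4 SD, cut at about 23% in these data, passing the limit was not always enough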;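 further: 0% = wells killed by 20 µM Hyamine and 100% = untreated DMSO cell wells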); conditions: HCT116 beta-catenin knockout viability, CellTiter-Glo, 60 h; at 10 µM; active compounds read low
# [5] = viability of PTEN-null HCT116 cells – cell-based, HCT116 clonal line, CellTiter-Glo, pilot screen (AID 824;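 active means viability at or below 27.92% in each of two runs, the all-compound median minus 4 SD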;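 further: 0% = 20 µM Hyamine control and 100% = vehicle cell control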); conditions: HCT116 PTEN-deleted viability, 60 h, at 10 µM, active compounds read low
# [6] = RAM pathway blockade in budding yeast – dse1pr::URA3 reporter, 5-FOA selection, pilot screen (AID 869;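 active means inhibition over a set limit, the all-compound mean plus 3 SD, in both replicate runs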;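 further: 0% = DMSO wells with no growth and 100% = 10 µM 1-NA-PP1 with full growth; RAM network block rescues cells from 5-FOA so hits raise OD615 growth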); conditions: S. cerevisiae dse1pr::URA3 5-FOA growth, OD615, 2 d; at 10 µM; active compounds read high; strain carries analog-sensitive mutant Cbk1 kinase
# [7] = RAM signaling pathway blockade in yeast – S. cerevisiae, Pdr1DBD-CYC8 efflux-inhibited sensitized strain, primary screen (AID 1298;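 active means RAM network inhibition above 8.4% in each of two replicates, 3 SD over the compound average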;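 further: 0% = DMSO untreated cells without growth and 100% = 10 µM 1-NA-PP1 full growth; higher means more yeast growth rescued from 5-FOA killing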); conditions: S. cerevisiae cbk1-as DSE1-URA3 strain, 5-FOA growth OD615, 2 d; at 50 µM; active compounds read high
Structure (SMILES),growth inhibition [1] [%],growth inhibition [2] [%],viability increase [3] [%],viability [4],viability [5] [%],inhibition [6] [%],RAM network inhibition [7] [%]
Cn1c(/N=C/c2cccs2)nc2ccccc21,-8.72,-5.94,-2.39,93.9%,94.8,2.46,1.77
CC(=O)N=C1SC2CS(=O)(=O)CC2N1c1c(Cl)cccc1Cl (stereo unspecified),5.46,3.7,-1.41,99.4%,94.2,0.405,-0.17
Cc1c(C#N)c2ccccc2n1CCOc1ccccc1F,-5.92,-11.9,1.94,69.8%,68.5,2.25,6.77
O=C(Nc1nnc(-c2ccco2)o1)C1CCCCC1,-17,-13.8,-1.58,99.1%,93.2,1.52,0.58
CC(=O)Nc1ccc2nc(-c3cccs3)[nH]c2c1,-5.51,-15.4,-2.88,97.8%,90.3,2.38,4.66
CCOC(=O)N1CCC(N2C(=O)c3ccccc3C2=O)CC1,-1.78,-3.71,0.37,102%,98.8,1.98,-0.31
Fc1ccc(OCc2nc(-c3ccc(Br)o3)no2)c(F)c1,-8.99,-12.8,2.67,99.5%,97.7,0.82,3.12
COc1ccc(S(=O)(=O)N2CCN(C)CC2)cc1Br,-1.05,9.22,-2.75,95%,92,1.01,-0.01
O=C(NO)c1ccc(C(=O)N(C2CCCCC2)C2CCCCC2)cc1,-0.05,5.84,-5.78,17.2% (active),36.1,0.64,-1.08
COc1ccc(OCC(O)CN2CCCCC2)cc1 (stereo unspecified),-7.21,-11.1,-1.52,95%,101,1.59,0.52
OC(COc1ccccc1Cl)CN1CCN(CC(O)COc2ccccc2Cl)CC1 (stereo unspecified),3.62,-11.8,-5.92,73.3%,81.9,0.495,3.13
O=C(O)C1CC=CCC1C(=O)Nc1cccc(Cl)c1Cl (stereo unspecified),-8.95,-11.1,-1.82,99.6%,101,3.07,0.21
Cc1cc(C)nc(N(C#N)Cc2ccccc2Cl)n1,-8.69,4.5,-3.71,99.7%,95.5,1.48,-0.21
Cc1cc(C(F)(F)F)n2ncc(C(=O)O)c2n1,2.26,0.105,-0.34,98.3%,91,-0.025,0.78
COc1ccc(CC(=O)c2ccc(O)cc2O)cc1OC,-6.46,-7.7,-3.53,95.6%,89.2,1.26,2.27
COc1ccc(CCNC(=O)CCNS(=O)(=O)c2cccc3nsnc23)cc1OC,-2.13,-8.7,-4.88,86.5%,97.2,0.305,1.25
O=C(C1CCC(Cn2c(=O)[nH]c3ccccc3c2=O)CC1)N1CCN(c2ccccc2)CC1 (stereo unspecified),-14.3,-1.08,2.93,82.6%,67.6,1.81,6.69

Structure (SMILES),growth inhibition [1] [%],growth inhibition [2] [%],viability increase [3] [%],viability [4],viability [5] [%],inhibition [6] [%],RAM network inhibition [7] [%]
OCCN1CCN(c2ncnc3ccc(Br)cc23)CC1,-15.5,4.06,-4.77,99.1%,96.7,-0.12,-1.2
O=C(Cn1c(S(=O)(=O)Cc2ccccc2)nc2ccccc21)N1CCCCC1,-5.32,2.88,-6.5,107%,99.3,-0.04,3.73
CCC1(C)C2(C#N)C(N)=NC(OC)(OC)C12C#N (stereo unspecified),-5.98,-10.1,-0.83,106%,99.3,1.41,2.07
COc1cccc(CNC(=O)Cn2cc3c(n2)CCCCC3)c1,-12.5,-19.7,-1.29,92.3%,85.9,1.56,1.81
Cc1cc(C)n(C(=O)c2ccc(NC(=O)C3CC3)cc2)n1,-8.57,-4.89,1.99,102%,91.3,1.58,5.67
Cc1ccc(Cl)cc1N1CCN(C(=O)C2CCN(c3nnc(-n4cccc4)s3)CC2)CC1,-6.07,-7.06,2.36,64%,64,4.06,8.04
CCOc1ccccc1C(=O)Nc1nnc(C(C)C)s1,3,-2.61,-4.41,98.1%,91.5,0.55,2.24
O=C(CCS(=O)(=O)c1cccc2nonc12)N1CCOCC1,-6.54,-14.3,-2.16,88%,100,2.56,2.65
Cc1ccc(-c2noc(CN(C(=O)c3cccc(Br)c3)C(C)C)n2)cc1,0.485,-2.63,1.98,92.5%,85.3,2.58,10
Cc1nc2ccccc2c2oc(C(=O)NC3CC3)cc12,-8,5.36,-2.61,112%,89.6,0.79,-1.66
CCCCN(C(=O)NC(=O)C1=C(N2CCOCC2)/C(=C/c2ccccc2)CC1)S(C)(=O)=O,-2.54,-6.07,-2.95,86.1%,89.8,0.17,-0.73
COc1cc(C)c(S(=O)(=O)NCc2ccc3c(c2)OCO3)cc1C,-2.38,3,0.6,106%,102,-0.055,-0.06
COc1cccc(-c2nc(CS(=O)CC(=O)NC3CCCC3)c(C)o2)c1 (stereo unspecified),-7.39,1.47,-2.4,90.3%,95.6,1.09,1.25
COc1ccc(-n2c(Cc3cc(=O)[nH]c(=O)[nH]3)nnc2SCC(=O)NC2CCCC2)cc1,-0.575,2.41,1.47,104%,107,0.535,3.15
CCn1cc(C(=O)NCCCN2CC(C)CC(C)C2)c(=O)c2cc(S(=O)(=O)N(C)C)ccc21 (stereo unspecified),-10.3,-19.1,-2.78,96%,98.7,0.88,-0.73
CCOC(=O)c1cc2c(=O)n3ccccc3nc2n(C(C)C)c1=NC(=O)c1ccncc1,6.47,4.03,-1.27,98.3%,94.7,-0.45,-0.58
